# Test results published in ChEMBL document CHEMBL4715682, “Potent trifluoromethoxy, trifluoromethylsulfonyl, trifluoromethylthio and pentafluorosulfanyl containing (1,3,4-oxadiazol-2-yl)benzamides against drug-resistant Gram-positive bacteria” (RSC Med Chem, 2020).
# Active and inactive are the calls of the source. No cut-off for these calls is given here.
# How the values were obtained:
# Staphylococcus aureus [1] = experiment: Antibacterial activity against Staphylococcus aureus ATCC 25923 assessed as inhibition of visible bacterial growth incubated for 18 to 20 hrs by CLSI method; format: functional; conditions: time 18-20 hrs
# How it was run: (§1)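 CLSI broth microdilution. Strains grown aerobically overnight on tryptic soy agar at 37 °C, adjusted to 0.5 McFarland and diluted in cation-adjusted Mueller–Hinton broth to about 5×10^5 CFU/mL. Compounds and control drugs serially diluted across the plate. Incubated aerobically at 37 °C for 18-20 h. MIC is the lowest concentration with no visible growth.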
# Staphylococcus aureus [2] = experiment: Antibacterial activity against methicillin-resistant Staphylococcus aureus ATCC 33592 assessed as inhibition of visible bacterial growth incubated for 18 to 20 hrs by CLSI method; format: functional; conditions: time 18-20 hrs; how it was run: as §1
# Staphylococcus aureus [3] = experiment: Antibacterial activity against methicillin-sensitive Staphylococcus aureus ATCC 6538 assessed as inhibition of visible bacterial growth incubated for 18 to 20 hrs by CLSI method; format: functional; conditions: time 18-20 hrs; how it was run: as §1
# Staphylococcus aureus [4] = experiment: Antibacterial activity against methicillin-sensitive Staphylococcus aureus NRS 107 assessed as inhibition of visible bacterial growth incubated for 18 to 20 hrs by CLSI method; format: functional; conditions: time 18-20 hrs; how it was run: as §1
# Staphylococcus aureus [5] = experiment: Antibacterial activity against methicillin-resistant Staphylococcus aureus NRS 119 assessed as inhibition of visible bacterial growth incubated for 18 to 20 hrs by CLSI method; format: functional; conditions: time 18-20 hrs; how it was run: as §1
# Staphylococcus aureus [6] = experiment: Antibacterial activity against methicillin-resistant Staphylococcus aureus NRS382 assessed as inhibition of visible bacterial growth incubated for 18 to 20 hrs by CLSI method; format: functional; conditions: time 18-20 hrs; how it was run: as §1
# Staphylococcus aureus [7] = experiment: Antibacterial activity against methicillin-resistant Staphylococcus aureus NRS383 assessed as inhibition of visible bacterial growth incubated for 18 to 20 hrs by CLSI method; format: functional; conditions: time 18-20 hrs; how it was run: as §1
# Staphylococcus aureus [8] = experiment: Antibacterial activity against methicillin-resistant Staphylococcus aureus NRS384 assessed as inhibition of visible bacterial growth incubated for 18 to 20 hrs by CLSI method; format: functional; conditions: time 18-20 hrs; how it was run: as §1
# Staphylococcus aureus [9] = experiment: Antibacterial activity against methicillin-resistant Staphylococcus aureus NRS123 assessed as inhibition of visible bacterial growth incubated for 18 to 20 hrs by CLSI method; format: functional; conditions: time 18-20 hrs; how it was run: as §1
# Staphylococcus aureus [10] = experiment: Antibacterial activity against methicillin-resistant Staphylococcus aureus NRS385 assessed as inhibition of visible bacterial growth incubated for 18 to 20 hrs by CLSI method; format: functional; conditions: time 18-20 hrs; how it was run: as §1
# Staphylococcus aureus [11] = experiment: Antibacterial activity against methicillin-resistant Staphylococcus aureus NRS386 assessed as inhibition of visible bacterial growth incubated for 18 to 20 hrs by CLSI method; format: functional; conditions: time 18-20 hrs; how it was run: as §1
# Staphylococcus aureus [12] = experiment: Antibacterial activity against methicillin-resistant Staphylococcus aureus NRS387 assessed as inhibition of visible bacterial growth incubated for 18 to 20 hrs by CLSI method; format: functional; conditions: time 18-20 hrs; how it was run: as §1
# Staphylococcus aureus [13] = experiment: Antibacterial activity against vancomycin-resistant Staphylococcus aureus 10 assessed as inhibition of visible bacterial growth incubated for 18 to 20 hrs by CLSI method; format: functional; conditions: time 18-20 hrs; how it was run: as §1
# Staphylococcus aureus [14] = experiment: Antibacterial activity against vancomycin-resistant Staphylococcus aureus 12 assessed as inhibition of visible bacterial growth incubated for 18 to 20 hrs by CLSI method; format: functional; conditions: time 18-20 hrs; how it was run: as §1
# [15] = system: Staphylococcus epidermidis; experiment: Antibacterial activity against Staphylococcus epidermidis NRS101 assessed as inhibition of visible bacterial growth incubated for 18 to 20 hrs by CLSI method; format: functional; conditions: time 18-20 hrs
# How it was run: (§2)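 Broth microdilution per CLSI. Strains grown aerobically overnight on TSA at 37 °C, suspended to 0.5 McFarland, diluted in CAMHB to about 5×10^5 CFU/mL. Agents serially diluted across plate; aerobic incubation 37 °C for 18-20 h. MIC = lowest concentration completely preventing visible growth.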
# Listeria monocytogenes = experiment: Antibacterial activity against Listeria monocytogenes ATCC 19111 assessed as inhibition of visible bacterial growth incubated for 18 to 20 hrs by CLSI method; format: functional; conditions: time 18-20 hrs; how it was run: as §2
# Staphylococcus aureus [16] = experiment: Bactericidal activity against methicillin-resistant Staphylococcus aureus ATCC 33592 assessed as reduction in bacterial growth incubated for 18 hrs by CLSI method; format: functional
# Staphylococcus aureus [17] = experiment: Antibacterial activity against methicillin-resistant Staphylococcus aureus ATCC 33592 assessed as reduction in bacterial count at 3 x MIC incubated upto 24 hrs by time kill analysis; format: functional; conditions: time hrs <=24
# How it was run: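 Time-kill assay. […] Samples taken at 0, 2, 4, 8, 12 and 24 h, serially diluted in PBS and plated on tryptic soy agar. Viable CFU/mL counted after 18-20 h at 37 °C.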
# Staphylococcus aureus [18] = experiment: Antibacterial activity against methicillin-resistant Staphylococcus aureus NRS483 assessed as inhibition of visible bacterial growth incubated for 18 to 20 hrs by CLSI method; format: functional; conditions: time 18-20 hrs; how it was run: as §1
# Staphylococcus aureus [19] = experiment: Antibacterial activity against methicillin-resistant Staphylococcus aureus NRS484 assessed as inhibition of visible bacterial growth incubated for 18 to 20 hrs by CLSI method; format: functional; conditions: time 18-20 hrs; how it was run: as §1
# Streptococcus pneumoniae [20] = experiment: Antibacterial activity against cephalosporin-resistant Streptococcus pneumoniae ATCC 51916 assessed as inhibition of visible bacterial growth incubated for 18 to 20 hrs by CLSI method; format: functional; conditions: time 18-20 hrs; how it was run: as §1
# Streptococcus pneumoniae [21] = experiment: Antibacterial activity against […] Streptococcus pneumoniae ATCC 700677 assessed as inhibition of visible bacterial growth incubated for 18 to 20 hrs by CLSI method; format: functional; conditions: time 18-20 hrs; how it was run: as §1
# Enterococcus faecalis [22] = experiment: Antibacterial activity against vancomycin- resistant Enterococcus faecalis ATCC 51299 assessed as inhibition of visible bacterial growth incubated for 18 to 20 hrs by CLSI method; format: functional; conditions: time 18-20 hrs; how it was run: as §1
# Enterococcus faecalis [23] = experiment: Antibacterial activity against vancomycin- resistant Enterococcus faecalis ATCC 700221 assessed as inhibition of visible bacterial growth incubated for 18 to 20 hrs by CLSI method; format: functional; conditions: time 18-20 hrs; how it was run: as §1
# Escherichia coli = experiment: Antibacterial activity against Escherichia coli ATCC 25404 assessed as inhibition of visible bacterial growth at 16 ug/ml incubated for 18 to 20 hrs by CLSI method; format: functional, organism-based; conditions: B ATCC 25404, dose 16.0 µg/ml, time 18-20 hrs; how it was run: as §1
# Pseudomonas aeruginosa = experiment: Antibacterial activity against Pseudomonas aeruginosa ATCC 27853 assessed as inhibition of visible bacterial growth at 16 ug/ml incubated for 18 to 20 hrs by CLSI method; format: functional, organism-based; conditions: dose 16.0 µg/ml, time 18-20 hrs; how it was run: as §1
# Acinetobacter baumannii = experiment: Antibacterial activity against Acinetobacter baumannii ATCC 19606 RW4 assessed as inhibition of visible bacterial growth at 16 ug/ml incubated for 18 to 20 hrs by CLSI method; format: functional, organism-based; conditions: ATCC 19606 = CIP 70.34 = JCM 6841 RW4, dose 16.0 µg/ml, time 18-20 hrs; how it was run: as §1
# Caco-2 = experiment: Cytotoxicity against human Caco2 cells assessed as reduction in cell viability at 128 ug/ml incubated for 2 hrs by MTS assay; format: cell-based; conditions: caco-2, 2 h, dose 128 µg/ml
# [24] = Hemolytic activity in human RBC at 128 ug/ml incubated for 60 mins relative to control; format: ADME, cell-based, Erythrocyte; conditions: red blood cells (erythrocytes), dose 128 µg/ml, read-out: Activity
# How it was run: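 Single-donor human erythrocytes as a 5% v/v suspension in PBS. Compounds serially diluted in PBS, in triplicate, and incubated with RBCs at 37 °C for 60 min. PBS served as the negative control and Triton-X as the positive control. Samples spun at 4,000 rpm for 5 min and supernatant absorbance read at 540 nm. Percent hemolysis = 100×(sample−negative)/(positive−negative).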
# Staphylococcus aureus [25] = experiment: Synergistic antibacterial activity against methicillin-resistant Staphylococcus aureus ATCC 33592 assessed as fractional inhibitory concentration index in presence of linezolid by checkerboard assay; format: functional
# Staphylococcus aureus [26] = experiment: Synergistic antibacterial activity against methicillin-resistant Staphylococcus aureus ATCC 33592 assessed as fractional inhibitory concentration index in presence of methicillin by checkerboard assay; format: functional
# Staphylococcus aureus [27] = experiment: Synergistic antibacterial activity against methicillin-resistant Staphylococcus aureus ATCC 33592 assessed as fractional inhibitory concentration index in presence of daptomycin by checkerboard assay; format: functional
# Staphylococcus aureus [28] = experiment: Synergistic antibacterial activity against methicillin-resistant Staphylococcus aureus ATCC 33592 assessed as fractional inhibitory concentration index in presence of Vancomycin; format: functional
# J774 = experiment: Cytotoxicity against mouse J774 cells assessed as reduction in cell viability at 32 ug/ml incubated for 24 hrs by MTS assay; format: cell-based; conditions: j774, 24 h, dose 32 µg/ml
# Staphylococcus aureus [29] = experiment: Antibacterial activity against methicillin-resistant Staphylococcus aureus USA400 infected in mouse J774 cells assessed as log reduction in intracellular growth at 8 ug/ml incubated for 18 to 22 hrs; format: functional; conditions: dose 8 µg/ml; time 18-22 hrs
# How it was run: (§3)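 J774 murine macrophages grown in DMEM with 10% FBS at 37 °C, 5% CO2. Cells infected with MRSA USA400 at MOI about 10:1 for 1 h, then washed with gentamicin to remove extracellular bacteria. Agents added at 8 or 16 μg/mL in triplicate, with DMSO vehicle control, for 24 h. Cells lysed with 0.1% Triton-X, lysates plated on tryptic soy agar, and CFU counted after 18-22 h at 37 °C. Analysed by two-way ANOVA with Dunnett's test.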
# Staphylococcus aureus [30] = experiment: Antibacterial activity against methicillin-resistant Staphylococcus aureus USA400 infected in mouse J774 cells assessed as log reduction in intracellular growth at 16 ug/ml incubated for 18 to 22 hrs; format: functional; conditions: dose 16 µg/ml; time 18-22 hrs; how it was run: as §3
smiles,measurement,setting,value
O=C(Nc1nnc(-c2cccs2)o1)c1ccc(C(F)(F)F)cc1,MIC,Staphylococcus aureus [1],2 µg/mL
same,MIC,Staphylococcus aureus [2],2 µg/mL
CSc1ccc(C(=O)Nc2nnc(-c3cccs3)o2)cc1,MIC,Staphylococcus aureus [1],4 µg/mL
same,MIC,Staphylococcus aureus [2],4 µg/mL
CC(=O)NC[C@H]1CN(c2ccc(N3CCOCC3)c(F)c2)C(=O)O1 [LINEZOLID],MIC,Staphylococcus aureus [3],0.5 µg/mL
same,MIC,Staphylococcus aureus [4],0.5 µg/mL
same,MIC,Staphylococcus aureus [5],> 64 µg/mL
same,MIC,Staphylococcus aureus [6],1 µg/mL
same,MIC,Staphylococcus aureus [7],1 µg/mL
same,MIC,Staphylococcus aureus [8],1 µg/mL
same,MIC,Staphylococcus aureus [9],1 µg/mL
same,MIC,Staphylococcus aureus [10],1 µg/mL
same,MIC,Staphylococcus aureus [11],1 µg/mL
same,MIC,Staphylococcus aureus [12],1 µg/mL
same,MIC,Staphylococcus aureus [13],> 64 µg/mL
same,MIC,Staphylococcus aureus [14],> 64 µg/mL
same,MIC,[15],1 µg/mL
same,MIC,Listeria monocytogenes,0.5 µg/mL
same,MBC,Staphylococcus aureus [16],> 128 µg/mL
same,Activity,Staphylococcus aureus [17],1.7 log10CFU/ml
O=C(Nc1nnc(-c2cccs2)o1)c1cccc(C(F)(F)F)n1,MIC,Staphylococcus aureus [1],16 µg/mL
same,MIC,Staphylococcus aureus [2],16 µg/mL
O=C(Nc1nnc(-c2cccs2)o1)c1cc(C(F)(F)F)n[nH]1,MIC,Staphylococcus aureus [1],> 64 µg/mL
same,MIC,Staphylococcus aureus [2],> 64 µg/mL
O=C(Nc1nnc(-c2cccs2)o1)c1ccc(SC(F)(F)F)cc1,MIC,Staphylococcus aureus [1],0.5 µg/mL
same,MIC,Staphylococcus aureus [2],0.5 µg/mL
same,MIC,Staphylococcus aureus [3],0.5 µg/mL
same,MIC,Staphylococcus aureus [4],0.25 µg/mL
same,MIC,Staphylococcus aureus [5],0.5 µg/mL
same,MIC,Staphylococcus aureus [6],0.5 µg/mL
same,MIC,Staphylococcus aureus [7],0.25 µg/mL
same,MIC,Staphylococcus aureus [8],0.5 µg/mL
same,MIC,Staphylococcus aureus [9],0.5 µg/mL
same,MIC,Staphylococcus aureus [10],2 µg/mL
same,MIC,Staphylococcus aureus [11],0.5 µg/mL
same,MIC,Staphylococcus aureus [12],0.125 µg/mL
same,MIC,Staphylococcus aureus [18],0.5 µg/mL
same,MIC,Staphylococcus aureus [19],0.5 µg/mL
same,MIC,Staphylococcus aureus [13],0.5 µg/mL
same,MIC,Staphylococcus aureus [14],0.5 µg/mL
same,MIC,[15],0.25 µg/mL
same,MIC,Streptococcus pneumoniae [20],0.25 µg/mL
same,MIC,Streptococcus pneumoniae [21],0.25 µg/mL
same,MIC,Enterococcus faecalis [22],4 µg/mL
same,MIC,Enterococcus faecalis [23],4 µg/mL
same,MIC,Listeria monocytogenes,0.5 µg/mL
same,inhibition,Escherichia coli,inactive
same,inhibition,Pseudomonas aeruginosa,inactive
same,inhibition,Acinetobacter baumannii,inactive
same,Activity,Caco-2,Non-Toxic
same,"hemolysis at 1 h, 128 ug/ml",[24],19%
same,MBC,Staphylococcus aureus [16],1 µg/mL
same,fractional inhibitory concentration index (FICI),Staphylococcus aureus [25],0.0625
same,fractional inhibitory concentration index (FICI),Staphylococcus aureus [26],0.5
same,fractional inhibitory concentration index (FICI),Staphylococcus aureus [27],0.63
same,fractional inhibitory concentration index (FICI),Staphylococcus aureus [28],1
same,Activity,Staphylococcus aureus [17],4.2 log10CFU/ml
same,Activity,J774,Non-Toxic
same,Activity,Staphylococcus aureus [29],0.7 log10CFU/ml
same,Activity,Staphylococcus aureus [30],0.9 log10CFU/ml
O=C(Nc1nnc(-c2cccs2)o1)c1ccc(F)cc1,MIC,Staphylococcus aureus [1],32 µg/mL
same,MIC,Staphylococcus aureus [2],32 µg/mL
